Experimental data from ChEMBL document CHEMBL4261516, “Design, synthesis and pharmacological evaluation of new 2-oxo-quinoline derivatives containing α-aminophosphonates as potential antitumor agents” (Medchemcomm, 2017).

These molecules were tested on L02 (assay: Cytotoxicity against human HL-7702 cells after 48 hrs by MTT assay). Conditions: L02, 48 h.
Type: cell-based
Summary of the method: (§1)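 HepG2, SK-OV-3, NCI-H460 and HL 7702 lines grown as monolayers in DMEM with 10% FBS plus penicillin/streptomycin at 37 °C, 5% CO2. Exponentially growing cells were seeded and exposed to the indicated concentrations for 48 h. MTT was then added for 4 h at 37 °C, formazan was dissolved in DMSO, and OD was read at 490 nm. Each concentration was run in triplicate wells, with three independent runs per line.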

First: O=c1[nH]cc(F)c(=O)[nH]1 [FLUOROURACIL]
Second: Cc1ccc2[nH]c(=O)c(C=O)cc2c1
The IC50 of the first is lower: 58.7 µM for the first, over 100 µM for the second.

`CCOP(=O)(OCC)C(Nc1ccc(C(F)(F)F)cc1)c1cc2cc(OC)ccc2[nH]c1=O` (stereo not given) and `CCOP(=O)(OCC)C(Nc1ccc(C(F)(F)F)cc1)c1cc2cc(C)ccc2[nH]c1=O` (stereo not given) cannot be ordered by IC50: over 100 µM for the first, over 100 µM for the second.

`CCOP(=O)(OCC)C(Nc1ccc(C(F)(F)F)cc1)c1cc2cc3c(cc2[nH]c1=O)OCO3` (stereo not given) and `CCOP(=O)(OCC)C(Nc1ccc([N+](=O)[O-])cc1)c1cc2cc3c(cc2[nH]c1=O)OCO3` (stereo not given) cannot be ordered by IC50: over 100 µM for the first, over 100 µM for the second.

`CCOP(=O)(OCC)C(Nc1cccc(C)c1)c1cc2ccccc2[nH]c1=O` (stereo not given) and `CCOP(=O)(OCC)C(Nc1ccccc1)c1cc2cc(C)ccc2[nH]c1=O` (stereo not given) cannot be ordered by IC50: over 100 µM for the first, over 100 µM for the second.

`CCOP(=O)(OCC)C(Nc1ccc([N+](=O)[O-])cc1)c1cc2cc(C)ccc2[nH]c1=O` (stereo not given) and `CCOP(=O)(OCC)C(Nc1ccc([N+](=O)[O-])cc1)c1cc2cc(OC)ccc2[nH]c1=O` (stereo not given) cannot be ordered by IC50: over 100 µM for the first, over 100 µM for the second.

`CCCCNC(c1cc2cc(C)ccc2[nH]c1=O)P(=O)(OCC)OCC` (stereo not given) and `CCOP(=O)(OCC)C(Nc1ccc(F)cc1)c1cc2cc(C)ccc2[nH]c1=O` (stereo not given) cannot be ordered by IC50: over 100 µM for the first, over 100 µM for the second.

`CCOP(=O)(OCC)C(Nc1ccc(C)cc1)c1cc2cc(OC)ccc2[nH]c1=O` (stereo not given) and `CCOP(=O)(OCC)C(Nc1ccc(F)cc1)c1cc2cc(OC)ccc2[nH]c1=O` (stereo not given) cannot be ordered by IC50: over 100 µM for the first, over 100 µM for the second.

`CCOP(=O)(OCC)C(Nc1ccc(C(F)(F)F)cc1)c1cc2ccccc2[nH]c1=O` (stereo not given) and `CCOP(=O)(OCC)C(Nc1ccccc1)c1cc2cc(OC)ccc2[nH]c1=O` (stereo not given) cannot be ordered by IC50: over 100 µM for the first, over 100 µM for the second.

`CCOP(=O)(OCC)C(Nc1cccc(C)c1)c1cc2cc(OC)ccc2[nH]c1=O` (stereo not given) and `CCOP(=O)(OCC)C(Nc1cccc(C)c1)c1cc2cc3c(cc2[nH]c1=O)OCO3` (stereo not given) cannot be ordered by IC50: over 100 µM for the first, over 100 µM for the second.

These molecules were tested on SK-OV-3 (assay: Cytotoxicity against human SKOV3 cells after 48 hrs by MTT assay). Conditions: SK-OV-3, 48 h.
Type: functional, cell-based
Summary of the method: as §1

Going from `O=c1[nH]cc(F)c(=O)[nH]1` [FLUOROURACIL] to `Cc1ccc2[nH]c(=O)c(C=O)cc2c1`, the IC50 rises from 26.3 µM to over 200 µM.

Going from `CCOP(=O)(OCC)C(Nc1ccc(C(F)(F)F)cc1)c1cc2cc(OC)ccc2[nH]c1=O` (stereo not given) to `CCOP(=O)(OCC)C(Nc1ccc(C(F)(F)F)cc1)c1cc2cc(C)ccc2[nH]c1=O` (stereo not given), the IC50 rises from 102 µM to 191 µM (1.9-fold). The first is the more potent here.

`CCOP(=O)(OCC)C(Nc1ccc(C(F)(F)F)cc1)c1cc2cc3c(cc2[nH]c1=O)OCO3` (stereo not given) and `CCOP(=O)(OCC)C(Nc1ccc([N+](=O)[O-])cc1)c1cc2cc3c(cc2[nH]c1=O)OCO3` (stereo not given) are within 1.5-fold of each other in IC50: 22.4 µM for the first, 28.2 µM for the second.

`CCOP(=O)(OCC)C(Nc1cccc(C)c1)c1cc2ccccc2[nH]c1=O` (stereo not given) and `CCOP(=O)(OCC)C(Nc1ccccc1)c1cc2cc(C)ccc2[nH]c1=O` (stereo not given) are within 1.5-fold of each other in IC50: 56 µM for the first, 69.4 µM for the second.

Going from `CCOP(=O)(OCC)C(Nc1ccc([N+](=O)[O-])cc1)c1cc2cc(C)ccc2[nH]c1=O` (stereo not given) to `CCOP(=O)(OCC)C(Nc1ccc([N+](=O)[O-])cc1)c1cc2cc(OC)ccc2[nH]c1=O` (stereo not given), the IC50 falls from over 200 µM to 25.1 µM.

First: CCCCNC(c1cc2cc(C)ccc2[nH]c1=O)P(=O)(OCC)OCC (stereo not given)
Second: CCOP(=O)(OCC)C(Nc1ccc(F)cc1)c1cc2cc(C)ccc2[nH]c1=O (stereo not given)
The IC50 of the first is 4.3-fold higher: 130 µM for the first, 30.3 µM for the second. The second is the more potent here.

First: CCOP(=O)(OCC)C(Nc1ccc(C)cc1)c1cc2cc(OC)ccc2[nH]c1=O (stereo not given)
Second: CCOP(=O)(OCC)C(Nc1ccc(F)cc1)c1cc2cc(OC)ccc2[nH]c1=O (stereo not given)
The IC50 of the first is 4.5-fold lower: 60 µM for the first, 270 µM for the second. The first is the more potent here.

Going from `CCOP(=O)(OCC)C(Nc1ccc(C(F)(F)F)cc1)c1cc2ccccc2[nH]c1=O` (stereo not given) to `CCOP(=O)(OCC)C(Nc1ccccc1)c1cc2cc(OC)ccc2[nH]c1=O` (stereo not given), the IC50 rises from 25.8 µM to 54.7 µM (2.1-fold). The first is the more potent here.

Going from `CCOP(=O)(OCC)C(Nc1cccc(C)c1)c1cc2cc(OC)ccc2[nH]c1=O` (stereo not given) to `CCOP(=O)(OCC)C(Nc1cccc(C)c1)c1cc2cc3c(cc2[nH]c1=O)OCO3` (stereo not given), the IC50 rises from 73 µM to over 100 µM.

These molecules were tested on HepG2 (assay: Cytotoxicity against human HepG2 cells after 48 hrs by MTT assay). Conditions: HepG2, 48 h.
Type: functional, cell-based
Summary of the method: as §1

Going from `CCOP(=O)(OCC)C(Nc1ccc(C(F)(F)F)cc1)c1cc2cc(OC)ccc2[nH]c1=O` (stereo not given) to `CCOP(=O)(OCC)C(Nc1ccc(C(F)(F)F)cc1)c1cc2cc(C)ccc2[nH]c1=O` (stereo not given), the IC50 rises from 40.1 µM to 68.1 µM (1.7-fold). The first is the more potent here.

Compared with `CCOP(=O)(OCC)C(Nc1ccc(C(F)(F)F)cc1)c1cc2cc3c(cc2[nH]c1=O)OCO3` (stereo not given), `CCOP(=O)(OCC)C(Nc1ccc([N+](=O)[O-])cc1)c1cc2cc3c(cc2[nH]c1=O)OCO3` (stereo not given) is 1.8-fold lower in IC50: 79 µM for the first, 44 µM for the second. The second is the more potent here.

First: CCOP(=O)(OCC)C(Nc1cccc(C)c1)c1cc2ccccc2[nH]c1=O (stereo not given)
Second: CCOP(=O)(OCC)C(Nc1ccccc1)c1cc2cc(C)ccc2[nH]c1=O (stereo not given)
The IC50 of the first is 1.7-fold higher: 65.5 µM for the first, 39.6 µM for the second. The second is the more potent here.

First: CCOP(=O)(OCC)C(Nc1ccc([N+](=O)[O-])cc1)c1cc2cc(C)ccc2[nH]c1=O (stereo not given)
Second: CCOP(=O)(OCC)C(Nc1ccc([N+](=O)[O-])cc1)c1cc2cc(OC)ccc2[nH]c1=O (stereo not given)
The IC50 of the first is 1.7-fold higher: 35.6 µM for the first, 20.8 µM for the second. The second is the more potent here.

Going from `Cc1ccc2[nH]c(=O)c(C=O)cc2c1` to `CCCCNC(c1cc2cc(C)ccc2[nH]c1=O)P(=O)(OCC)OCC` (stereo not given), the IC50 falls from over 200 µM to 39.2 µM. The second is the more potent here.

`CCOP(=O)(OCC)C(Nc1ccc(C)cc1)c1cc2cc(OC)ccc2[nH]c1=O` (stereo not given) and `CCOP(=O)(OCC)C(Nc1ccc(F)cc1)c1cc2cc(OC)ccc2[nH]c1=O` (stereo not given) are within 1.5-fold of each other in IC50: 57.6 µM for the first, 58.9 µM for the second.

`CCOP(=O)(OCC)C(Nc1ccc(C(F)(F)F)cc1)c1cc2ccccc2[nH]c1=O` (stereo not given) and `CCOP(=O)(OCC)C(Nc1ccc(F)cc1)c1cc2cc(C)ccc2[nH]c1=O` (stereo not given) are within 1.5-fold of each other in IC50: 39.1 µM for the first, 46.2 µM for the second.

`CCOP(=O)(OCC)C(Nc1cccc(C)c1)c1cc2cc(OC)ccc2[nH]c1=O` (stereo not given) and `CCOP(=O)(OCC)C(Nc1ccccc1)c1cc2cc(OC)ccc2[nH]c1=O` (stereo not given) are within 1.5-fold of each other in IC50: 45.5 µM for the first, 60.8 µM for the second.

With `CCOP(=O)(OCC)C(Nc1cccc(C)c1)c1cc2cc3c(cc2[nH]c1=O)OCO3` (stereo not given) the IC50 was over 100 µM.

What follows are molecules tested on NCI-H460 (assay: Cytotoxicity against human NCI-H460 cells after 48 hrs by MTT assay). Conditions: NCI-H460, 48 h.
Type: functional, cell-based
Summary of the method: as §1

`CCOP(=O)(OCC)C(Nc1ccc(C(F)(F)F)cc1)c1cc2cc(OC)ccc2[nH]c1=O` (stereo not given) and `CCOP(=O)(OCC)C(Nc1ccc(C(F)(F)F)cc1)c1cc2cc(C)ccc2[nH]c1=O` (stereo not given) cannot be ordered by IC50: over 100 µM for the first, over 100 µM for the second.

`CCOP(=O)(OCC)C(Nc1ccc(C(F)(F)F)cc1)c1cc2cc3c(cc2[nH]c1=O)OCO3` (stereo not given) and `CCOP(=O)(OCC)C(Nc1ccc([N+](=O)[O-])cc1)c1cc2cc3c(cc2[nH]c1=O)OCO3` (stereo not given) cannot be ordered by IC50: over 100 µM for the first, over 100 µM for the second.

`CCOP(=O)(OCC)C(Nc1cccc(C)c1)c1cc2ccccc2[nH]c1=O` (stereo not given) and `CCOP(=O)(OCC)C(Nc1ccccc1)c1cc2cc(C)ccc2[nH]c1=O` (stereo not given) cannot be ordered by IC50: over 100 µM for the first, over 100 µM for the second.

Going from `CCOP(=O)(OCC)C(Nc1ccc([N+](=O)[O-])cc1)c1cc2cc(C)ccc2[nH]c1=O` (stereo not given) to `CCOP(=O)(OCC)C(Nc1ccc([N+](=O)[O-])cc1)c1cc2cc(OC)ccc2[nH]c1=O` (stereo not given), the IC50 falls from over 100 µM to 44.6 µM. The second is the more potent here.

`Cc1ccc2[nH]c(=O)c(C=O)cc2c1` and `CCCCNC(c1cc2cc(C)ccc2[nH]c1=O)P(=O)(OCC)OCC` (stereo not given) cannot be ordered by IC50: over 200 µM for the first, over 100 µM for the second.

`CCOP(=O)(OCC)C(Nc1ccc(C)cc1)c1cc2cc(OC)ccc2[nH]c1=O` (stereo not given) and `CCOP(=O)(OCC)C(Nc1ccc(F)cc1)c1cc2cc(OC)ccc2[nH]c1=O` (stereo not given) cannot be ordered by IC50: over 100 µM for the first, over 100 µM for the second.

`CCOP(=O)(OCC)C(Nc1ccc(C(F)(F)F)cc1)c1cc2ccccc2[nH]c1=O` (stereo not given) and `CCOP(=O)(OCC)C(Nc1ccc(F)cc1)c1cc2cc(C)ccc2[nH]c1=O` (stereo not given) cannot be ordered by IC50: over 100 µM for the first, over 100 µM for the second.

`CCOP(=O)(OCC)C(Nc1cccc(C)c1)c1cc2cc(OC)ccc2[nH]c1=O` (stereo not given) and `CCOP(=O)(OCC)C(Nc1ccccc1)c1cc2cc(OC)ccc2[nH]c1=O` (stereo not given) cannot be ordered by IC50: over 100 µM for the first, over 100 µM for the second.

`CCOP(=O)(OCC)C(Nc1cccc(C)c1)c1cc2cc3c(cc2[nH]c1=O)OCO3` (stereo not given) showed an IC50 of over 100 µM.
